Results reported in PMC7138454 (Journal of medicinal chemistry, 2014).
Where “and” joins values, the source holds several entries; their conditions need not be identical. Equal values may be shown once. Entries after “also recorded” stand apart in the source; their conditions may differ. Read-outs that look alike come from different tables or passages of the source. Each block holds one molecule with its values, some of them ahead of it.

Key:
OXE receptor [1] = molecular target: T1, OXE receptor (Homo sapiens, UniProt Q8TDS5); experiment: 5-oxo-ETE-induced calcium mobilization in indo-1-loaded neutrophils; format: cell-based; conditions: for Effect on 5-oxo-ETE-induced calcium mobilization: compound 10 μM
OXE receptor [2] = conditions: cited from earlier work
OXE receptor [3] = molecular target: T1, OXE receptor; conditions: cited from earlier work
fMLP = experiment: Selectivity: calcium mobilization in neutrophils in response to fMLP; format: cell-based, human; conditions: compound 10 μM; fMLP 100 nM
Summary of the method: (§1)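 Neutrophils were prepared by dextran sedimentation, Ficoll and hypotonic lysis, loaded with indo-1 AM, and placed in a stirred cuvette at 37 °C in PBS with Ca++ 1.8 mM and Mg++ 1 mM. Fluorescence was read at excitation 331 nm and emission 410 nm. Vehicle or test compound was added at baseline, 5-oxo-ETE (10 nM final) 2 min later, and the second agonist 2 min after that. Digitonin (0.1% final) followed 1 min later for maximal signal.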

PAF = experiment: Selectivity: calcium mobilization in neutrophils in response to PAF; format: cell-based, human; conditions: compound 10 μM; PAF 10 nM
Summary of the method: as §1

[4] = Preliminary pharmacokinetic experiments in rats, oral administration; format: in vivo, rat; conditions: unpublished data
[5] = Metabolism by rat liver homogenates in medium favoring β-oxidation; format: in vitro ADME; conditions: medium containing ATP, CoA, L-carnitine and NAD+
IL-8 = experiment: Selectivity: calcium mobilization in neutrophils in response to IL-8; format: cell-based, human; conditions: compound 10 μM; IL-8 10 nM
Summary of the method: as §1

LTB4 = experiment: Selectivity: calcium mobilization in neutrophils in response to LTB4; format: cell-based, human; conditions: compound 10 μM; LTB4 10 nM
Summary of the method: as §1

[6] = Metabolism by rat liver homogenates in the presence of NADPH; format: in vitro ADME; conditions: 20 μM, NADPH 1 mM, 60 min, 37 °C
Summary of the method: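 Liver from male Sprague-Dawley rats was homogenised in ice-cold 0.25 M sucrose and spun at 600 × g for 10 min; the supernatant served as homogenate. It was incubated with test compound (20 μM) in phosphate buffer (pH 7.4, 50 mM final) with NADPH (1 mM final) for 60 min at 37 °C. Reactions were stopped with ice-cold MeOH. Products were analysed by reversed-phase C18 HPLC (22–42% acetonitrile gradient, 0.02% acetic acid) with photodiode-array UV detection.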

eosinophils = experiment: 5-oxo-ETE-induced actin polymerization in eosinophils; format: cell-based, human; conditions: 5-oxo-ETE 10 nM
neutrophils = experiment: 5-oxo-ETE-induced actin polymerization in neutrophils; format: cell-based, human; conditions: 5-oxo-ETE 10 nM
Summary of the method: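 Unfractionated leukocytes came from healthy-donor blood by dextran sedimentation and hypotonic lysis. They were labelled with APC anti-CD49d (30 min, ice) and held at 5.5 × 10^6 cells/ml in PBS with Ca++ 1.8 mM and Mg++ 1 mM. Cells were preincubated 5 min at 37 °C with DMSO vehicle or test compound, then given 5-oxo-ETE (10 nM final) for 20 s. They were fixed in formaldehyde (8.5% final), permeabilised with lysophosphatidylcholine and stained overnight at 4 °C with NBD-phallacidin (0.3 μM final). F-actin was read by flow cytometry.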

OXE receptor [7] = molecular target: T1, OXE receptor; conditions: concentration of 30 μM; cited from earlier work
OXE receptor [8] = molecular target: T1, OXE receptor; experiment: Agonist activity: calcium mobilization in neutrophils by the compound itself; format: cell-based
Summary of the method: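 Neutrophils were isolated by dextran sedimentation, Ficoll centrifugation and hypotonic lysis, then loaded with indo-1 AM. In PBS with Ca++ 1.8 mM and Mg++ 1 mM (final, added 5 min before), cells sat in a stirred cuvette at 37 °C. Fluorescence was read at excitation 331 nm and emission 410 nm. After a stable baseline, DMSO vehicle or test compound was added, and 2 min later 5-oxo-ETE (10 nM final). Digitonin (0.1% final) gave maximal fluorescence.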

[9] = calcium mobilization, 5-oxo-ETE 10 nM

T1 sequence (Q8TDS5 whole entry): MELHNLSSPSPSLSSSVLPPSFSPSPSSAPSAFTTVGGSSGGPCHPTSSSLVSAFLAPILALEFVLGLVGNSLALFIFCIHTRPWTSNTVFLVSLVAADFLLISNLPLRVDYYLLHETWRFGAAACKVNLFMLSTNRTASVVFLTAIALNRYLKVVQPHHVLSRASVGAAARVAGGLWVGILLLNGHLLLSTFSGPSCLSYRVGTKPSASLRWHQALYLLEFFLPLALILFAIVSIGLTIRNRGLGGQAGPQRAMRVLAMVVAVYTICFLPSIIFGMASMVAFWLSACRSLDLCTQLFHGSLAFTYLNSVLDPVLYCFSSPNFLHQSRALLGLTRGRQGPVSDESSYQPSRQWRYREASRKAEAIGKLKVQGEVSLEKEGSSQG

Increase in antagonist potency relative to 10 (OXE receptor [1]; [9]): over 10 times
SMILES: CCCCCCc1cc2ccccc2n1C(=O)CC(C)CC(=O)O (stereo not shown) [compound 27, 5-(2-hexyl-1H-indol-1-yl)-3-methyl-5-oxopentanoic acid]

Increase in antagonist potency relative to 27 (OXE receptor [1]; [9]): approximately 3 fold
SMILES: CCCCCCc1cc2ccc(Br)cc2n1C(=O)CC(C)CC(=O)O (stereo not shown) [compound 35, 5-(6-bromo-2-hexyl-1-H-indol-1-yl)-3-methyl-5-oxo-pentanoic acid]

Antagonist potency compared with 48 (OXE receptor [1]; [9]): slightly increased potency
SMILES: CCCCCCc1c(C(=O)CCCC(=O)O)c2ccccc2n1C [compound 50, 5-(2-hexyl-1-methyl-1-H-indol-3-yl)-5-oxo-pentanoic acid]

Antagonist potency compared with 27 (OXE receptor [1]; [9]): reduced potency by several fold
SMILES: CCCCCCc1cc2ccc(OC)cc2n1C(=O)CC(C)CC(=O)O (stereo not shown) [compound 36, 5-(2-hexyl-6-methoxy-1-H-indol-1-yl)-3-methyl-5-oxo-pentanoic acid]

Increase in antagonist potency relative to 52 (OXE receptor [1]; [9]): about 4 fold
SMILES: CCCCCCc1c(C(=O)CC(C)CC(=O)O)c2ccc(Cl)cc2n1C (stereo not shown) [compound 56, 5-(6-chloro-2-hexyl-1-methyl-1-H-indol-3-yl)-3-methyl-5-oxo-pentanoic acid]

Appearance in the blood [4]: appear rapidly in the blood
Extent of metabolism [6]: metabolized to an even lesser extent
IC50 (OXE receptor [1]; IC50, inhibition of 5-oxo-ETE-induced calcium mobilization in neutrophils, 5-oxo-ETE 10 nM added 2 min after antagonist): 0.028 µM and ~0.03 µM
Further increase in antagonist potency relative to 51 and 52 (OXE receptor [1]; [9]): over 10 fold
Effect on 5-oxo-ETE-induced calcium mobilization (OXE receptor [1]; 5-oxo-ETE 10 nM): completely blocked
SMILES: CCCCCCc1c(C(=O)CC(C)CC(=O)O)c2cc(Cl)ccc2n1C (racemic) [compound 53, 5-(5-Chloro-2-hexyl-1-methyl-1H-indol-3-yl)-3-methyl-5-oxo-pentanoic acid]
Effect on calcium response to fMLP (fMLP): no effect
Effect on calcium response to PAF (PAF): no effect
Metabolism under conditions favoring β-oxidation [5]: Negligible metabolism; also recorded: no evidence for the metabolism
Effect on calcium response to IL-8 (IL-8): no effect
Effect on calcium response to LTB4 (LTB4): no effect

Antagonist potency compared with 27 (OXE receptor [1]; [9]): relatively little effect
SMILES: CCCCCCc1cc2cc(Cl)ccc2n1C(=O)CC(C)CC(=O)O (stereo not shown) [compound 41, 5-(5-chloro-2-hexyl-1-H-indol-1-yl)-3-methyl-5-oxo-pentanoic acid]

Effect on 5-oxo-ETE-induced calcium mobilization (OXE receptor [1]; 5-oxo-ETE 10 nM): modest antagonist effect
SMILES: CCCCCCc1[nH]c2ccccc2c1C(=O)CCCC(=O)O [compound 48, 5-(2-Hexyl-1H-indol-3-yl)-5-oxo-pentanoic acid]

Antagonist potency compared with 10 (OXE receptor [1]; [9]): nearly eliminated antagonist activity
SMILES: CCCCCCc1cc2ccccc2n1C(=O)CCC(=O)O [compound 29, 4-(2-Hexyl-indol-1-yl)-4-oxo-butyric acid]

Antagonist potency compared with 27 (OXE receptor [1]; [9]): less potent than 27
Increase in antagonist potency relative to 50 (OXE receptor [1]; [9]): about 10 times
SMILES: CCCCCCc1c(C(=O)CCCC(=O)O)c2cc(Cl)ccc2n1C [compound 51, 5-(5-chloro-2-hexyl-1-methyl-1-H-indol-3-yl)-5-oxo-pentanoic acid]

Antagonist potency compared with 53 (OXE receptor [1]; [9]): equipotent
SMILES: CCCCCCc1c(C(=O)CC(C)CC(=O)O)c2cc(Br)ccc2n1C (stereo not shown) [compound 54, 5-(5-bromo-2-hexyl-1-methyl-1-H-indol-3-yl)-3-methyl-5-oxo-pentanoic acid]

Antagonist potency compared with 27 (OXE receptor [1]; [9]): relatively little effect
SMILES: CCCCCCc1c(C)c2ccccc2n1C(=O)CC(C)CC(=O)O (stereo not shown) [compound 47, 5-(2-hexyl-3-methyl-1-H-indol-1-yl)-3-methyl-5-oxo-pentanoic acid]

Antagonist potency compared with 27 (OXE receptor [1]; [9]): reduced potency by several fold
SMILES: CCCCCCc1cc2cc(Br)ccc2n1C(=O)CC(C)CC(=O)O (stereo not shown) [compound 42, 5-(5-bromo-2-hexyl-1-H-indol-1-yl)-3-methyl-5-oxo-pentanoic acid]

Appearance in the blood [4]: appear rapidly in the blood
Converted to a more polar product [6]: about 12%
Extent of metabolism [6]: metabolized to a small extent
Effect on 5-oxo-ETE-induced calcium mobilization (OXE receptor [1]; 5-oxo-ETE 10 nM): completely blocked
SMILES: CCCCCCc1cc2ccc(Cl)cc2n1C(=O)CC(C)CC(=O)O (racemic) [compound 34, 5-(6-Chloro-2-hexyl-indol-1-yl)-3-methyl-5-oxo-pentanoic acid]
Effect on calcium response to fMLP (fMLP): no effect
Effect on calcium response to PAF (PAF): no effect
Metabolism under conditions favoring β-oxidation [5]: Negligible metabolism; also recorded: no evidence for the metabolism
Effect on calcium response to IL-8 (IL-8): no effect
Effect on calcium response to LTB4 (LTB4): no effect

Continued, molecule first:

SMILES: CCCCCCc1cc2ccccc2n1C(=O)CC(C)(C)CC(=O)O [compound 17, 5-(2-hexyl-1H-indol-1-yl)-3,3-dimethyl-5-oxopentanoic acid]
Reduction in antagonist potency relative to 10 (OXE receptor [1]; [9]): about 10 fold

SMILES: CCCCCCCCC/C=C\c1cc2ccccc2n1C(=O)CCCC(=O)O [compound 15, (Z)-5-oxo-5-(2-(undec-1-en-1-yl)-1H-indol-1-yl)pentanoic acid]
Antagonist potency compared with 13 (OXE receptor [1]; [9]): little effect

SMILES: O=C(O)CCCC(=O)/C=C/C=C\C/C=C\C/C=C\CCCCCO [5-oxo-20-hydroxy-ETE]
Times less potent than 5-oxo-ETE (OXE receptor [2]): 100 times

SMILES: CCCCCCCc1cc2ccccc2n1C(=O)CCCC(=O)O [compound 11]
Antagonist potency compared with 10 (OXE receptor [1]; [9]): slightly increased potency

SMILES: CCCCc1cc2ccccc2n1C(=O)CCCC(=O)O [compound 8]
Reduction in antagonist potency relative to 10 (OXE receptor [1]; [9]): over 10 fold

SMILES: CCCCCCCCc1cc2ccccc2n1C(=O)CCCC(=O)O [compound 12]
Antagonist potency compared with 10 (OXE receptor [1]; [9]): slightly increased potency

SMILES: CCCCC/C=C\C[C@H](O)/C=C/C=C\C=C\C(=O)CCCC(=O)O [5-oxo-12-HETE, 5-oxo-12S-hydroxy-6E,8Z,10E,14Z-eicosatetraenoic acid]
Agonist activity (calcium mobilization by the compound itself) (OXE receptor [3]): Neither compound mobilized intracellular calcium; also recorded: not itself affecting intracellular calcium levels

SMILES: CCCCCCc1cc2ccccc2n1C(=O)CCCC(=O)O [compound 10]
Effect on 5-oxo-ETE-induced calcium mobilization (OXE receptor [1]; 5-oxo-ETE 10 nM): completely abolished

SMILES: CCCC/C=C/c1cc2ccccc2n1C(=O)CCCC(=O)O [compound 14, 5-(2-Hex-1-enyl-indol-1-yl)-5-oxo-pentanoic acid]
Antagonist potency compared with 10 (OXE receptor [1]; [9]): reduced potency

SMILES: CCCCCC(=O)/C=C/C=C\C/C=C\C/C=C\CCCC(=O)O [15-oxo-ETE]
Activation of the OXE receptor (OXE receptor [2]): do not activate the OXE receptor

SMILES: CCCCCc1cc2ccccc2n1C(=O)CCCC(=O)O [compound 9]
Antagonist potency compared with 10 (OXE receptor [1]; [9]): small decrease in potency

SMILES: CSc1nc2ccc3nc(NC(=O)C(c4ccccc4)c4ccccc4)sc3c2s1 [Gue1654, 7-(methylthio)-2-[(2,2-diphenylacetyl)amino]benzo[1,2-d:4,3-d′]bisthiazole]
Times less potent than 53 and 34 in blocking actin polymerization in eosinophils (eosinophils): about 10 times
Times less potent than 53 and 34 in blocking actin polymerization in neutrophils (neutrophils): about 10 times

SMILES: CCCCC/C=C\CC(=O)/C=C/C=C\C/C=C\CCCC(=O)O [12-oxo-ETE]
Activation of the OXE receptor (OXE receptor [2]): do not activate the OXE receptor

SMILES: CCCCCCc1cc2ccccc2n1C(=O)CC1(CC(=O)O)CC1 [compound 25, 2-(1-(2-(2-hexyl-1H-indol-1-yl)-2-oxoethyl)cyclopropyl)acetic acid]
Antagonist potency compared with 10 (OXE receptor [1]; [9]): relatively little effect

SMILES: CCCCC/C=C\C[C@H](O)/C=C/C=C/C=C/C(=O)CCCC(=O)O [8-trans-5-oxo-12-HETE]
Agonist activity (calcium mobilization by the compound itself) (OXE receptor [3]): Neither compound mobilized intracellular calcium

SMILES: O=C(O)CCCC(=O)n1ccc2ccccc21 [1(5-oxovalerate)indole]
Antagonist activity (OXE receptor [7]): no detectable activity

SMILES: CCCCC/C=C\C/C=C\C/C=C\C=C\[C@@H](O)CCCC(=O)O [5-HETE, 5S-hydroxy-6E,8Z,11Z,14Z-eicosatetraenoic acid]
Times less potent than 5-oxo-ETE (OXE receptor [2]): 100 times

SMILES: CCCCCCCCCCCc1cc2ccccc2n1C(=O)CCCC(=O)O [compound 13]
Antagonist potency compared with 10 (OXE receptor [1]; [9]): slightly increased potency

SMILES: CCCCCCc1nc2ccccc2cc1C(=O)CCCC(=O)O [quinoline derivative]
Agonist activity (calcium mobilization by the compound itself) (OXE receptor [8]): did not act as an agonist
